TRPC4 block = inhibitors of mouse TRPC4 channel, primary screen, Fluo4 calcium, HEK293 TRPC4beta/mu-opioid cells; Short transient receptor potential channel 4 (Mus musculus), Q9QUQ5; DAMGO-evoked Fluo4 calcium flux; active compounds read low; B-score at 10 µM; 0.39% of 300,000 active;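 active means B-score over 3 SD under the library average, no early fluorescence shift, positive overall ratio signal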
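Assay system – HEK293 line stably carrying TRPC4beta and mu-opioid receptor · Doses – single dose · Detection – Fluo4 calcium-dye fluorescence, kinetic read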
TRPC4 PAM = positive allosteric modulators of TRPC4, primary screen, cell-based, mouse TRPC4beta, HEK293 mu-opioid, Fluo-4 calcium; Short transient receptor potential channel 4 (Mus musculus), Q9QUQ5; DAMGO EC20, Fluo-4 Ca2+ flux; active compounds read high; B-score at 10 µM; 0.42% of 310,000 active; AID 2227, 2009;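 active means B-score of calcium response area above 5 SD of library B-scores, with initial fluorescence ratio within 5 SD of library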
TRPC6 act = mouse TRPC6 channel activators, primary screen, cell-based, HEK293, membrane potential dye; HEK293-TRPC6 membrane potential dye fluorescence; active compounds read high; B-score at 10 µM; 0.13% of 310,000 active;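 active means B-score of the integrated fluorescence ratio above library mean plus 3 SD, and starting fluorescence ratio within library mean plus 5 SD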;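 further: higher score means more depolarization so channel activation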
Target sequence (Q61143 whole entry, looked up): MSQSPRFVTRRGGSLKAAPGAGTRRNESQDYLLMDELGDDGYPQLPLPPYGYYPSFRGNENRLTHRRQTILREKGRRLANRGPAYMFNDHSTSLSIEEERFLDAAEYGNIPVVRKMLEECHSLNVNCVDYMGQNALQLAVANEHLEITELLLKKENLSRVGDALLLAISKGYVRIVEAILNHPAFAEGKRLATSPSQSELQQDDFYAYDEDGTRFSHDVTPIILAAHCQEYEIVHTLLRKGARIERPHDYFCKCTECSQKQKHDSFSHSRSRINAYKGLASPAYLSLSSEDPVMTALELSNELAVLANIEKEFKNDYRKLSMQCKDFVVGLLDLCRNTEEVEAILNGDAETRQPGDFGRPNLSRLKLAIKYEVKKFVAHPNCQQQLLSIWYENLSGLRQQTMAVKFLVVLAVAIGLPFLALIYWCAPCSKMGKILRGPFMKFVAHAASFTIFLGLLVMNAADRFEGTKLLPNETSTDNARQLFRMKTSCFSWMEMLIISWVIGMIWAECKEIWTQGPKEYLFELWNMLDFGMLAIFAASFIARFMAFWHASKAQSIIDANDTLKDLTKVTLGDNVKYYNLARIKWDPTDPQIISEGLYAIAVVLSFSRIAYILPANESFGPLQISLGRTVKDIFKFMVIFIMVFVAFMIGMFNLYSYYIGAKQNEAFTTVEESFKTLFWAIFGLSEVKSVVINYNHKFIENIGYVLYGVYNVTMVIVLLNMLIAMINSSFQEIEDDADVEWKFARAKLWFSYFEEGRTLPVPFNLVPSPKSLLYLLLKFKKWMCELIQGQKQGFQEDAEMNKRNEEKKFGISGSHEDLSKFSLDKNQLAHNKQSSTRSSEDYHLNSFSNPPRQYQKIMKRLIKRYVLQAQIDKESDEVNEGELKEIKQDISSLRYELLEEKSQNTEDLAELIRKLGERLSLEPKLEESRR
TRPC6 inh = mouse TRPC6 channel inhibitors, primary screen, cell-based, HEK293, membrane potential dye | ACh-evoked depolarization; active compounds read low | B-score at 10 µM | 1.1% of 310,000 active | AID 2553, 2010;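 active means B-score under library mean minus 3 SD, initial fluorescence not abnormally high, positive integrated signal ratio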;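 further: B-score derived from integrated fluorescence ratio over the kinetic read; more negative B-score means stronger inhibition of depolarization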
TRPC4 act = activators of mouse TRPC4 channel, primary screen, Fluo4 calcium, HEK293 TRPC4beta/mu-opioid cells | 0.49% of 310,000 active | Short transient receptor potential channel 4 (Mus musculus), Q9QUQ5 | Fluo4 calcium fluorescence; active compounds read high | B-score at 10 µM;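 active means B-score above 5 SD of library B-scores, and initial fluorescence ratio not above library mean plus 5 SD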;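 further: positive B-score marks a calcium rise read as TRPC4 activation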
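Assay system: HEK293 stable line with TRPC4beta plus mu-opioid receptor. Times: dye 45 min RT, read 110 s. Measured by: kinetic Fluo4 calcium fluorescence. Measure: B score of integrated ratio. Controls: assay buffer as low control, maximal DAMGO as high control.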
TRPC4 sel inh 2 = second check of whether TRPC6 inhibitors also affect mouse TRPC4 | 42% of 920 active | inhibition, % at 10 µM | shares compounds with TRPC6 inh | HEK293 TRPC4/MOR, membrane potential dye fluorescence; channel activated by saturating DAMGO dose | AID 2776;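 active means compounds whose fluorescence signal differed from control wells by over 3 SD, either direction, in both duplicate plates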
TRPC4 spec = mouse TRPC4 modulation by TRPC6 hits, confirmation, selectivity assay for TRPC6 inhibitor project, cell-based, HEK293 TRPC4/mu-opioid, membrane potential dye; shares compounds with TRPC6 inh; membrane potential fluorescence; activity change, negative = inhibition, % at 10 µM; 61% of 920 active;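 active means rise or fall in signal beyond 3 SD of buffer-only wells in both replicate plates, either sign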;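 further: integrated kinetic ratio of fluorescence range over baseline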
HEK293 MPD ctr 2-1 = nonspecific membrane potential effects, parental HEK293, confirmation, counter-screen for TRPC6 inhibitor project, cell-based, second counter screen. signal change vs control, % at 10 µM. parental HEK293 membrane potential dye fluorescence; maximal acetylcholine challenge after compound addition. shares compounds with TRPC6 inh. 31% of 920 active. AID 2779, 2010;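 active means membrane potential signal moving either way by over 3 SD of the maximum-effect control, in both duplicate plates, meaning non-specific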
HEK293 MPD ctr-1 = membrane potential modulation in parental HEK293, confirmation, counter-screen for TRPC6 inhibitor project, cell-based; shares compounds with TRPC6 inh; parental HEK293 membrane potential dye fluorescence; membrane potential signal change, % at 10 µM; 60% of 920 active; AID 2780, 2010;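 active means membrane potential signal shifting up or down by more than 3 SD of buffer-only wells, on both duplicate plates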
HEK293 MPD ctr-2 = parental HEK293 membrane potential modulation, confirmation, counter-screen for TRPC6 modulator project, cell-based; shares compounds with TRPC6 inh; membrane potential signal change, % at 10 µM; 51% of 2,400 active; membrane potential dye fluorescence; AID 488924, 2010;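 active means membrane potential signal moves up or down beyond 5 SD from buffer-only wells, on both duplicate plates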
HEK293 MPD ctr 2-2 = second check of TRPC6 modulator effects in parental HEK293 cells; inhibition, % at 10 µM; shares compounds with TRPC6 inh; AID 488926; membrane potential dye fluorescence; after compound, maximal acetylcholine stimulation; 14% of 2,400 active;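 active means membrane potential signal drops by more than 5 SD from the mean control signal, in both duplicate plates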
TRPC4/MOR mod = TRPC4 modulation by TRPC6 hit compounds, confirmation, selectivity assay for TRPC6 modulator project, cell-based, HEK293 TRPC4/mu-opioid, membrane potential dye, mouse; shares compounds with TRPC6 inh; membrane potential fluorescence; percent change from control (negative = decrease, positive = increase), % at 10 µM; 69% of 2,400 active; AID 488927, 2010;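 active means membrane potential signal moved up or down beyond 5 SD of buffer control wells, in both duplicate plates, actives on both sides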
TRPC4/MOR inh 2 = second selectivity test of TRPC6 modulators against mouse TRPC4; shares compounds with TRPC6 inh; HEK293 TRPC4/mu-opioid, membrane potential dye fluorescence; stimulated with maximal-effect DAMGO; inhibition, % at 10 µM; 55% of 2,400 active; AID 488928;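 active means drop in membrane potential signal beyond 5 SD of the control wells in both duplicate plates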;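 further: TRPC4 counter screen for TRPC6 hits run under conditions tuned for TRPC6 not TRPC4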
TRPC6 block conf = mouse TRPC6 channel inhibitors, confirmation, HEK293 cells, membrane potential dye, duplicate. shares compounds with TRPC6 inh. ACh-evoked depolarization. inhibition, % at 10 µM. 43% of 3,300 active. AID 488960, 2010;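 active means fluorescence ratio falls more than 5 SD below the full-stimulation control mean, in both duplicate runs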;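 further: integrated fluorescence ratio of peak minus minimum over baseline after agonist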
TRPC6 act conf = mouse TRPC6 channel activators, confirmation, HEK293 cells, membrane potential dye, duplicate | AID 488961, 2010 | HEK293-TRPC6 membrane potential dye fluorescence, FDSS | 11% of 2,800 active | activation, % at 10 µM | shares compounds with TRPC6 inh;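 active means ratio signal rise beyond 5 SD above unstimulated control wells' mean, seen in both duplicate runs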
A number is an active result; – = inactive; · = no result shown; + = active, no number. Sampled rows, rich in hits. Any-hit rate of the full collection: about 2.3%.

SMILES | TRPC4 block | TRPC4 PAM | TRPC6 act | TRPC6 inh | TRPC4 act | HEK293 MPD ctr-2 | HEK293 MPD ctr 2-2 | TRPC4/MOR mod | TRPC4/MOR inh 2 | TRPC6 block conf | TRPC6 act conf | others
Cc1cc(C)c2nc3nc(C)c(C)cc3c(N)c2c1 | – | – | – | -5.8 | – | – | – | -25% | 34% | 59% | –
COc1ccc(C(=O)N/N=C/c2ccccn2)cc1OC | – | – | – | -7 | – | -296% | – | -50% | 40% | 38% | –
Nc1ccc(O)c2c1C(=O)c1ccccc1C2=O | – | – | – | -8.2 | – | -85% | – | -40% | 66% | 42% | –
O=C(NCC1CCN(c2ccc(S(=O)(=O)N3CCOCC3)cc2)CC1)c1cccc(Cl)c1 | – | – | – | -6.3 | – | – | – | -30% | – | 45% | –
CCOC(=O)Nc1ccc2c(c1)N(C(=O)OC)c1ccccc1CC2 | – | – | – | – | – | · | · | · | · | · | ·
CC(C)(C)NC(=S)N/N=C\c1ccc(-c2ccc([N+](=O)[O-])cc2)o1 | – | 16 | 18 | – | – | – | – | 51% | – | – | –
Cc1ccc(Nc2nc(N3CCOCC3)c3ccccc3n2)cc1 | – | – | – | -5.26 | – | – | – | -21.5% | 55.0% | – | –
OCCN(CC#CC(O)(c1ccccc1)c1ccccc1)CCO | – | – | – | – | – | · | · | · | · | · | ·
c1csc(Cc2nc3ccccc3[nH]2)c1 | – | – | – | -14 | – | – | – | – | – | – | –
Cc1cc(N2CCCCC2)nc2ccc(NC(=O)c3ccc(Br)o3)cc12 | – | – | – | -8.8 | – | · | · | · | · | 51% | – | TRPC4 sel inh 2=72%;TRPC4 spec=-31%;HEK293 MPD ctr 2-1=–;HEK293 MPD ctr-1=-332%
CC(=O)c1ccc(NC(=O)C2CCCN(S(=O)(=O)c3ccc(-n4cnnn4)cc3)C2)cc1 (stereo not given) | – | – | – | – | – | · | · | · | · | · | ·
CCOC(=O)C1Cc2c([nH]c3ccccc23)CN1 (stereo not given) | – | – | – | -8.6 | – | · | · | · | · | – | – | TRPC4 sel inh 2=–;TRPC4 spec=–;HEK293 MPD ctr 2-1=–;HEK293 MPD ctr-1=-0.1%
COc1ccc(/C=C(\NC(=O)c2ccccc2)C(=O)NCc2ccco2)cc1OC | – | – | – | – | – | · | · | · | · | · | ·
COc1cccc(Nc2ccc([N+](=O)[O-])c3nonc23)c1 | – | – | – | – | – | · | · | · | · | · | ·
COc1ccc(C(=O)NCCSc2ccccc2)cc1OC | – | – | – | – | – | · | · | · | · | · | ·
Cc1cc2ncn(/N=C/c3ccc([N+](=O)[O-])o3)c2cc1C | – | – | – | – | – | · | · | · | · | · | ·
Cc1ccc(C)c(CS(=O)(=O)c2cn(CC(=O)N3CCCCC3)c3ccccc23)c1 | – | – | 12 | – | – | – | – | – | – | · | 44%
Cn1c(=S)c2[nH]c(SCCN3CCCC3)nc2n(C)c1=O | – | – | – | – | – | · | · | · | · | · | ·
O=C(CNCc1ccccc1)NC1C2CC3CC(C2)CC1C3 (stereo not given) | – | – | – | -5.8 | – | – | – | 9.0% | 36% | 60% | ·
Cc1ccc(S(=O)(=O)/C(C#N)=C/c2c(N3CCOCC3)nc3c(C)cccn3c2=O)cc1 | – | – | – | -5.86 | – | – | – | -10.5% | – | – | –
COc1ccc(CNC2CCCc3ccccc32)c(OC)c1 (stereo not given) | – | – | – | -6.02 | – | 217.5% | – | 53.0% | 63.0% | 64.0% | ·
Cc1c(C)n(C)c2ccc(C(=O)N3CCN(c4ccccc4)CC3)cc12 | – | – | – | -7.2 | – | – | – | – | – | 40% | –
Cc1ccc(N2C(=O)C3C(C2=O)C2C=CC3C23CC3)c([N+](=O)[O-])c1 (stereo not given) | – | – | – | – | – | · | · | · | · | · | ·
COc1nc(N(c2ccccc2)c2ccccc2)nc(-n2ccnc2)n1 | – | – | 12 | – | – | 372% | 59% | 64% | – | – | 132%
CN1CCC(NCCC(c2ccc(F)cc2)c2ccc(Cl)cc2)CC1 (stereo not given) | – | – | – | -5.4 | – | 104% | – | 18% | 56% | – | ·
CCc1ccc(NC(=O)C2CCCN(S(=O)(=O)c3cnc[nH]3)C2)cc1 (stereo not given) | – | – | – | -6.1 | – | – | – | – | – | – | –
CS(=O)(=O)N(CC(=O)Nc1ccc(S(=O)(=O)N2CCOCC2)cc1)c1cccc(F)c1 | – | – | – | – | – | · | · | · | · | · | ·
